Assay results published in PubChem BioAssay.
Values without a mark were called inactive.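 How the source made its calls: active means growth inhibition above 25% in both replicates, a cutoff set 3 SD above the mean; inconclusive means above 25% in only one replicate; inactive means the rest.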

Experiment: OD615 S. cerevisiae growth inhibition, permissive medium, pilot counter-assay, permissive growth control for S. cerevisiae lifespan shortening project (AID 705)
Conditions: OD615, 24 h, at 10 µM, active compounds read high
Method in brief: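 System – S. cerevisiae with engineered DeaD lifespan system · Buffer or medium – SC raffinose/galactose permissive medium · Schedule – cells pre-grown 4 h, then 24 h compound exposure, 30 °C humidified · Technique – culture turbidity as optical density at 615 nm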

SMILES	growth inhibition
CC(CCc1ccccc1)NC(=O)C1CCCN(c2nnc(-n3cccc3)s2)C1 (centres undefined)	-16.5%
O=C(c1cc(C2CC2)on1)N1CCN(C(c2ccccc2)c2ccccc2)CC1	-17.5%
O=C(C1COc2ccccc2O1)N1CCCC1 (centres undefined)	-16.3%
CCCCOC(=O)Nc1nc2ccc(OC)cc2s1	-8.06%
CCn1cc(C(=O)NCC2CCCO2)c(=O)c2cc(S(=O)(=O)N(C)C3CCCCC3)ccc21 (centres undefined)	-2.38%
CCCNC(=O)CS(=O)(=O)Cc1nc(-c2cccc(OC)c2)oc1C	7.42%
CC(=O)C1=C(N2CCCCC2)CCC1=O	2.54%
CCOC(=O)C1CCN(Cc2ccc(F)c(Br)c2)CC1	-3.72%
Cc1ccc(N(C(=O)c2ccncc2)C2C=CS(=O)(=O)C2)cc1 (centres undefined)	-8.7%
COc1ccc(CCNC(=O)C2(C)CCC(=O)N2Cc2ccc3c(c2)OCO3)cc1OC (centres undefined)	-13.9%
COc1ccc(C2c3c(oc4ccccc4c3=O)C(=O)N2c2ccc(C)cn2)cc1OC (centres undefined)	-7.72%
CCn1cc(C(=O)NCCCOC)c(=O)c2cc(S(=O)(=O)N(C)C)ccc21	-8.04%
Cc1cc(C)nc(/N=C2\NC(=O)CC(C(=O)O)N2c2ccc(Cl)cc2)n1 (centres undefined)	0.655%
O=C(O)c1ccccc1S(=O)(=O)NCC(O)COc1ccc(Br)cc1 (centres undefined)	-17.1%
COC(=O)Cn1c(=NC(=O)CSCC(=O)Nc2cc(C)on2)sc2ccccc21	-6.84%
COc1ccc(S(=O)(=O)N(CC(=O)N2CCN(c3ccccc3OC)CC2)c2ccccc2)cc1	-11.3%
CCOc1ccccc1NC(=O)CC1Nc2cc(C)c(C)cc2NC1=O (centres undefined)	-16.7%
COc1ccc(N2Cc3ccccc3C2)cc1Cl	-2.97%
CCOC(=O)C(CC)n1nc(C)n2c(cc3sccc32)c1=O (centres undefined)	-5.97%
CCOC(=O)C(CC)(CCC(=O)O)c1csc(N)n1 (centres undefined)	-4.72%

SMILES	growth inhibition
CCOc1ccc(NC(=O)CN2C(=O)C3CCCN3C2=O)cc1 (centres undefined)	-4.76%
CCOC(=O)N1CCN(C(=O)COc2ccc(S(=O)(=O)NC(C)C)cc2)CC1	-17.6%
O=C(NC1CCCc2ccccc21)c1ccc(CNc2c(N3CCOCC3)c(=O)c2=O)cc1 (centres undefined)	-3.71%
CNC(=O)c1ccsc1NC(=O)c1ccccc1	14.6%
N#Cc1cc2c(nc1SCC(=O)N1CCCCC1)CCCC2	-16.8%
COc1ccc(N2CCN(c3oc(COc4ccccc4Cl)nc3C#N)CC2)cc1	-2.64%
COc1ccccc1S(=O)(=O)Cc1ccc(C(=O)N2CCN(c3ccc(C)cc3)C(C)C2)o1 (centres undefined)	4.27%
CCOC(=O)N1CCC(c2cc(=O)n3[nH]c(C)c(-c4ccc(F)cc4)c3n2)CC1	2.81%
O=C1CCCC2=C1C(c1cccc(Br)c1)n1nc(-c3ccco3)nc1N2 (centres undefined)	-11.7%
CCc1ccccc1NC(=O)c1cnc2n(c1=O)CCS2	-7.06%
CC(CCc1ccco1)NC(=O)Cn1ncc2c1-c1ccccc1OC2 (centres undefined)	-5.12%
COc1cccc(NC(=O)C2CCCN(S(=O)(=O)c3cccc4cccnc34)C2)c1 (centres undefined)	-12.6%
COc1ccc(C(=O)Nc2nncs2)c(OC)c1	-4.15%
CNC(=O)c1ccccc1NC(=O)c1c(O)c2c([nH]c1=O)CCCC2	-17.1%
Cc1occc1C(=O)N1CCN(Cc2ccccc2)CC1	-0.31%
CN(C)CCCN1C(=O)CSC1c1ccccc1 (centres undefined)	-2.19%
CCc1ccc(N(CC(=O)NC2CCCC2)S(=O)(=O)c2c(C)noc2C)cc1	-3.32%
CSc1cccc(NC(=O)C2CCN(S(=O)(=O)c3ccc(F)cc3)CC2)c1	-1.68%
O=C(CSc1nnc(Cn2c(=O)sc3ccccc32)n1-c1ccccc1)Nc1nccs1	11.2%
